The subject of assay [1] is V79. Put plainly: Concentration giving 1% of control V79 cells survival in hypoxia. The assay is classed as functional, Cricetulus griseus. The gist of the method: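 V79 Chinese hamster lung fibroblasts, trypsinized from exponential monolayers into suspension (2 × 10^4 cells/mL, EMEM + 10% FBS + 10 mM HEPES), gassed with nitrogen 30 min before and throughout 2 h drug exposure; duplicate flasks per dose. Cells replated, colonies (>64 cells) counted after 7 days at 37 °C; dose-response curve gives micromolar dose for 1% of control survival.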

The nature of assay [2]: Hypoxia cytotoxicity ratio (HCR), calculated by dividing the dose in air by the dose in hypoxia giving 1% control cell survival. The assay is classed as functional. In short, it runs like this:
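Suspension cultures of V79 cells gassed continuously with pure air or nitrogen (30 min pre-gassing, then 2 h exposure), two flasks per dose, DMSO and nitracrine 0.06 μM controls. Clonogenic survival from plating efficiency relative to control after 7-day colony growth; ratio = air dose over hypoxic dose each giving 1% control survival, from dose-response curves.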

Each structure is given as a SMILES string. A value given as a limit tells only on which side of the number the result lay.

In the case of `Cc1ccc2c(c1)[n+]([O-])c(C#N)c(NCCCN(C)C)[n+]2[O-]`, the Potency in assay [1] is 1000 nM. Also, the HCR in assay [2] is recorded as 300.
For `CCN(CC)CCNc1c(C#N)[n+]([O-])c2cc(C)ccc2[n+]1[O-]` the same measures were 3000 nM and 100.
In assay [1], `COc1cc2c(cc1Cl)[n+]([O-])c(N)c(C#N)[n+]2[O-]` had a Potency of 10000 nM. Moreover, the HCR in assay [2] is listed as less than 10.
For `CN(C)CCCNc1c(C#N)[n+]([O-])c2cc(C(F)(F)F)ccc2[n+]1[O-]` the same measures were 300 nM and 340.
For `CCN(CC)CCNc1c(C#N)[n+]([O-])c2cc(C(F)(F)F)ccc2[n+]1[O-]`, in that order: 600 nM and 50.
For `N#Cc1c(N)[n+]([O-])c2ccc(C(F)(F)F)cc2[n+]1[O-]`, in that order: 7000 nM and 75.
Regarding `N#Cc1c[n+]([O-])c2ccc(F)cc2[n+]1[O-]`, in assay [1], the Potency came to 2000 nM. The HCR in assay [2] is given as more than 50.
For `CCN(CC)CCNc1c(C#N)[n+]([O-])c2ccccc2[n+]1[O-]`, in that order: 900 nM and 120.
For `N#Cc1c(NCCCN2CCOCC2)[n+]([O-])c2cc(Cl)ccc2[n+]1[O-]` the same measures were 800 nM and more than 125.
For `N#Cc1c(NCCCn2ccnc2)[n+]([O-])c2ccc(Cl)cc2[n+]1[O-]` the same measures were 2000 nM and more than 50.
For the compound `N#Cc1c(N)[n+]([O-])c2cc(F)c(F)cc2[n+]1[O-]`, in assay [1], the Potency worked out at 1000 nM. Besides, in assay [2], the HCR is less than 10.
Compound `N#Cc1c(N)[n+]([O-])c2ccccc2[n+]1[O-]` displayed a Potency in assay [1] of 30000 nM. In addition, in assay [2], the HCR is on record as 80.
For `CCN(CC)CCNc1c(C#N)[n+]([O-])c2cc(F)ccc2[n+]1[O-]`, in that order: 400 nM and 75.
For `N#Cc1c(N)[n+]([O-])c2ccc(Cl)cc2[n+]1[O-]` the same measures were 9000 nM and 150.
For `N#Cc1c[n+]([O-])c2cc(F)c(F)cc2[n+]1[O-]` the same measures were 300 nM and 5.
For the compound `COc1ccc2c(c1)[n+]([O-])c(C#N)c(NCCCN(C)C)[n+]2[O-]`, the Potency in assay [1] is 2000 nM. Also, the HCR in assay [2] is 200.
In assay [1], `N#Cc1c[n+]([O-])c2ccc(Cl)cc2[n+]1[O-]` returned a Potency of 3000 nM. Also, the HCR in assay [2] is on record as 30.
For `CCN(CC)CCNc1c(C#N)[n+]([O-])c2cc(OC)ccc2[n+]1[O-]`, in that order: 1000 nM and 100.
`N#Cc1c(N)[n+]([O-])c2ccc(F)cc2[n+]1[O-]` came in with a Potency in assay [1] of 15000 nM. In addition, in assay [2], the HCR is 100.
In assay [1], `Cc1ccc2c(c1)[n+]([O-])c(C#N)c[n+]2[O-]` came in with a Potency of 6000 nM. For the same compound, the HCR in assay [2] is 200.
As for `CN(C)CCCNc1c(C#N)[n+]([O-])c2cc(F)ccc2[n+]1[O-]`, the Potency in assay [1] was determined as 600 nM. Besides, the HCR in assay [2] is reported as 170.
For `Cc1cc2c(cc1C)[n+]([O-])c(C#N)c[n+]2[O-]`, in that order: 14000 nM and more than 7.
For `N#Cc1c(NCCCN2CCOCC2)[n+]([O-])c2ccc(Cl)cc2[n+]1[O-]`, in that order: 2000 nM and 300.
For `Nc1n[n+]([O-])c2ccccc2[n+]1[O-]` [TIRAPAZAMINE], in that order: 30000 nM and 75.
In turn, `CN(C)CCNc1c(C#N)[n+]([O-])c2cc(Cl)ccc2[n+]1[O-]` showed a Potency in assay [1] of 300 nM. Moreover, the HCR in assay [2] is reported as 100.
Compound `CN(CCCNc1c(C#N)[n+]([O-])c2cc(Cl)ccc2[n+]1[O-])CCCNc1c(C#N)[n+]([O-])c2cc(Cl)ccc2[n+]1[O-]` had a Potency in assay [1] of 700 nM. In addition, in assay [2], the HCR is given as 10.
For `N#Cc1c[n+]([O-])c2ccccc2[n+]1[O-]` the same measures were 5000 nM and more than 100.
For `COc1cc2c(cc1Cl)[n+]([O-])cc(C#N)[n+]2[O-]` the same measures were 400 nM and more than 50.
Take `N#Cc1c(N)[n+]([O-])c2cc(Cl)c(Cl)cc2[n+]1[O-]`: in assay [1], the Potency was determined as 1000 nM. Also, in assay [2], the HCR was 80.
For `CCN(CC)CCNc1c(C#N)[n+]([O-])c2cc(Cl)ccc2[n+]1[O-]`, in that order: 500 nM and 40.
Compound `Cc1c(C#N)[n+]([O-])c2ccccc2[n+]1[O-]` displayed a Potency in assay [1] of 10000 nM. For the same compound, the HCR in assay [2] is given as 15.
For `N#Cc1c[n+]([O-])c2ccc(-c3ccc([N+](=O)[O-])cc3)cc2[n+]1[O-]` the same measures were 200 nM and 200.
For `N#Cc1c[n+]([O-])c2ccc(C(F)(F)F)cc2[n+]1[O-]` the same measures were 6000 nM and 80.
For `N#Cc1c(NCCO)[n+]([O-])c2ccc(Cl)cc2[n+]1[O-]` the same measures were 4000 nM and 75.
In assay [1], `COc1ccc2c(c1)[n+]([O-])c(C#N)c[n+]2[O-]` gave a Potency of 5000 nM. In assay [2], the HCR was more than 200.
Take `N#Cc1c(N)[n+]([O-])c2ccc(-c3ccc([N+](=O)[O-])cc3)cc2[n+]1[O-]`: the Potency in assay [1] was 4000 nM. The HCR in assay [2] is given as 15.
For `COc1ccc2c(c1)[n+]([O-])c(C#N)c(N)[n+]2[O-]` the same measures were 30000 nM and more than 10.
In assay [1], `CN(C)CCCNc1c(C#N)[n+]([O-])c2cc(Cl)ccc2[n+]1[O-]` yielded a Potency of 400 nM. Also, the HCR in assay [2] is listed as 250.
For the compound `CN(C)CCCNc1c(C#N)[n+]([O-])c2ccccc2[n+]1[O-]`, in assay [1], the Potency is 1000 nM. Moreover, in assay [2], the HCR was 300.
Take `N#Cc1c[n+]([O-])c2cc(Cl)c(Cl)cc2[n+]1[O-]`: the Potency in assay [1] is 700 nM. The HCR in assay [2] was 10.

The record behind these values is ChEMBL document CHEMBL1128183, “Hypoxia-selective agents derived from 2-quinoxalinecarbonitrile 1,4-di-N-oxides. 2” (1995).
